In ChEMBL document CHEMBL3286336, “Design, synthesis and biological evaluation of hybrid bioisoster derivatives of N-acylhydrazone and furoxan groups with potential and selective anti-Trypanosoma cruzi activity” (Eur J Med Chem, 2014):

Legend:
Trypanosoma cruzi = test: Trypanocidal activity against Trypanosoma cruzi Tulahuen C2C4 amastigotes infected in rat L6 cells after 4 days; type: functional, organism-based; conditions: Tulahuen C2C4, L6, 96 h
[1] = Induction of NO release assessed as nitrite level; type: physicochemical
In short: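 Indirect measurement on a Sievers NOA 280 nitric oxide analyser; compounds dissolved in DMSO (1 mg in 200 µL) and analysed in oxygenated medium. Nitrite anion, the NO degradation byproduct, quantified; result given as IC50.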

Cruzipain = Cruzipain (Trypanosoma cruzi, UniProt P25779); test: Inhibition of Trypanosoma cruzi cruzain expressed in Escherichia coli M15/DH5alpha using Z-Phe-Arg-AMC as substrate by spectrofluorometry
Cruzipain, sequence (P25779 whole entry, the tested form may be a part): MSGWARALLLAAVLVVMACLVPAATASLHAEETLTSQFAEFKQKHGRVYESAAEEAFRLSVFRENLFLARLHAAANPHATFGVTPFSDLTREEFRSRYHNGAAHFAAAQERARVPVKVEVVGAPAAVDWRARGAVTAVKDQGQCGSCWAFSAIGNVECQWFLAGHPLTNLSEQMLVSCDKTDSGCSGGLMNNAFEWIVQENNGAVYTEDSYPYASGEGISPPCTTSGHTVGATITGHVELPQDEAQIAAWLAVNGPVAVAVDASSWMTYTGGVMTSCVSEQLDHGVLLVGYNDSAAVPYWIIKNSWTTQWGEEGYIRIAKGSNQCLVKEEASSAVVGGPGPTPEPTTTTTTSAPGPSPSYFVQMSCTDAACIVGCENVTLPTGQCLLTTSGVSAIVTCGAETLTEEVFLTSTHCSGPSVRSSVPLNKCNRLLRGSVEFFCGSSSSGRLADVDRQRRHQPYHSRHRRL
In short: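 C-terminally truncated cruzain (0.64 nM) in 50 mM sodium phosphate, 100 mM NaCl, 5 mM EDTA, 5 mM DTT, pH 6.5, preincubated 5 min at room temperature with inhibitor before adding Z-Phe-Arg-AMC. AMC release followed by fluorescence (ex 355, em 460 nm). IC50 by nonlinear regression of activity relative to no-inhibitor control.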

[2] = Permeability across apical to basolateral side in human Caco2 cells; type: ADME, cell-based; conditions: Caco-2, read-out: permeability
In short: (§1)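 Caco-2 grown 21 days on Transwell filters (seeded 5 × 10⁴ cells/cm²); monolayer integrity checked by TEER and fluorescein, metoprolol, amoxicillin markers. […] compound in HBSS pH 7.4 dosed A→B and B→A, basolateral pH 7.4, 37 °C, orbital shaking 25 rpm. Quantified by HPLC-UV 254 nm (C18, 35 °C, phosphate pH 3.5/acetonitrile 50:50). Papp = (VR·ΔQ/Δt)/(A·C0), using only receiver concentrations under 10% of donor.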

[3] = Permeability across basolateral to apical side in human Caco2 cells; type: ADME, cell-based; conditions: Caco-2, read-out: permeability; in short: as §1
[4] = Efflux ratio of permeability from basolateral to apical side over apical to basolateral side in human Caco2 cells; type: ADME, cell-based; conditions: Caco-2
HepG2 = test: Cytotoxicity against human HepG2 cells after 24 hrs by XTT assay; type: cell-based; conditions: HepG2, 24 h
In short: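 Cells kept in DMEM with 10% FCS, penicillin/streptomycin and bicarbonate at 37 °C, 5% CO2; plated at 5 × 10⁴ cells/well 24 h before treatment. Exposed 24 h to […] in DMSO (final 0.44% v/v). After two PBS washes, XTT reagent added for 1 h at 37 °C; OD 450 nm minus 690 nm, normalized to medium-only controls.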

[5] = Selectivity index, ratio of IC50 for human HepG2 cells to IC50 for Trypanosoma cruzi Tulahuen C2C4; type: toxicity, cell-based; conditions: read-out: Ratio IC50
In short: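 SI computed as XTT cytotoxicity IC50 divided by amastigote IC50.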

IC50 [1] | IC50 (Cruzipain) | Papp A→B [2] | Papp B→A [3] | efflux ratio [4] | SMILES | IC50 (Trypanosoma cruzi) | IC50 (HepG2) | selectivity ratio [5]
132 µM | – | – | – | – | O=C(N/N=C/c1c(-c2ccccc2)no[n+]1[O-])c1ccccc1 | > 100 µM | – | –
867 µM | – | – | – | – | O=C(N/N=C/c1c(-c2ccccc2)no[n+]1[O-])c1ccco1 | 8.12 µM | – | –
912 µM | – | – | – | – | O=C(N/N=C/c1c(-c2ccccc2)no[n+]1[O-])c1cccc([N+](=O)[O-])c1 | 15.3 µM | – | –
33.4 µM | – | – | – | – | O=C(Cc1ccccc1)N/N=C/c1c(-c2ccccc2)no[n+]1[O-] | 9.1 µM | – | –
4230 µM | – | – | – | – | O=C(N/N=C/c1c(-c2ccccc2)no[n+]1[O-])c1ccc(Cl)cc1 | > 100 µM | – | –
601 µM | – | – | – | – | O=C(N/N=C/c1c(-c2ccccc2)no[n+]1[O-])c1ccc(Br)cc1 | > 100 µM | – | –

The remaining lines, values behind:

SMILES | IC50 [1] | IC50 (Cruzipain) | Papp A→B [2] | Papp B→A [3] | efflux ratio [4] | IC50 (Trypanosoma cruzi) | IC50 (HepG2) | selectivity ratio [5]
O=C(N/N=C/c1c(-c2ccccc2)no[n+]1[O-])c1ccc([N+](=O)[O-])cc1 | 110 µM | 15.1 µM | 0.82 ×10⁻⁶ cm/s | 0.52 ×10⁻⁶ cm/s | 0.63 | 2.9 µM | 45.5 µM | 15.7
O=C(Cn1ccnc1[N+](=O)[O-])NCc1ccccc1 [BENZNIDAZOLE] | – | – | – | – | – | 1.5 µM | 28.1 µM | 18.7
Cc1c(/C=N/NC(=O)c2ccc([N+](=O)[O-])cc2)no[n+]1[O-] | 242 µM | 11.2 µM | 43.2 ×10⁻⁶ cm/s | 37.6 ×10⁻⁶ cm/s | 0.87 | 2.88 µM | 80.9 µM | 28.1
Cc1c(/C=N/NC(=O)c2ccc(Cl)cc2)no[n+]1[O-] | 56 µM | – | – | – | – | 14.3 µM | – | –
Cc1c(/C=N/NC(=O)c2cccc([N+](=O)[O-])c2)no[n+]1[O-] | 52 µM | – | – | – | – | 9.94 µM | – | –
Cc1c(/C=N/NC(=O)c2ccccc2Nc2ccccc2)no[n+]1[O-] | 124 µM | – | – | – | – | 5.69 µM | – | –
Cc1c(/C=N/NC(=O)c2ccco2)no[n+]1[O-] | 1220 µM | – | – | – | – | 6.7 µM | – | –
Cc1c(/C=N/NC(=O)c2ccc(Br)cc2)no[n+]1[O-] | 102 µM | – | – | – | – | 27.4 µM | – | –
Cc1c(/C=N/NC(=O)Cc2ccccc2)no[n+]1[O-] | 898 µM | – | – | – | – | > 100 µM | – | –
Cc1c(/C=N/NC(=O)c2ccccc2)no[n+]1[O-] | 210 µM | – | – | – | – | > 100 µM | – | –
